Measurements as given in article PMC3313494 (Journal of the American Chemical Society, 2012).
Ends that are not written are not given here.

Assays:
[1] = test system: sirtuins; assay: Turnover of biotin-NAD as NAD alternate substrate; assay type: biochemical; details: 6-biotin-17-NAD; Supplemental Figure S12
[2] = test system: monoamine oxidases; details: used in the treatment of clinical depression; cited from earlier work
[3] = molecular target: T1, SIRT1 (Homo sapiens, UniProt Q96EB6); assay: HPLC deacetylation assay, SIRT1; assay type: biochemical; details: 0.07 μM (1U) SIRT1, 500 μM NAD, peptide 0–500 μM, pH 8.0, 37°C, 0–20 min, at least duplicate
T1 sequence (Q96EB6 1-747): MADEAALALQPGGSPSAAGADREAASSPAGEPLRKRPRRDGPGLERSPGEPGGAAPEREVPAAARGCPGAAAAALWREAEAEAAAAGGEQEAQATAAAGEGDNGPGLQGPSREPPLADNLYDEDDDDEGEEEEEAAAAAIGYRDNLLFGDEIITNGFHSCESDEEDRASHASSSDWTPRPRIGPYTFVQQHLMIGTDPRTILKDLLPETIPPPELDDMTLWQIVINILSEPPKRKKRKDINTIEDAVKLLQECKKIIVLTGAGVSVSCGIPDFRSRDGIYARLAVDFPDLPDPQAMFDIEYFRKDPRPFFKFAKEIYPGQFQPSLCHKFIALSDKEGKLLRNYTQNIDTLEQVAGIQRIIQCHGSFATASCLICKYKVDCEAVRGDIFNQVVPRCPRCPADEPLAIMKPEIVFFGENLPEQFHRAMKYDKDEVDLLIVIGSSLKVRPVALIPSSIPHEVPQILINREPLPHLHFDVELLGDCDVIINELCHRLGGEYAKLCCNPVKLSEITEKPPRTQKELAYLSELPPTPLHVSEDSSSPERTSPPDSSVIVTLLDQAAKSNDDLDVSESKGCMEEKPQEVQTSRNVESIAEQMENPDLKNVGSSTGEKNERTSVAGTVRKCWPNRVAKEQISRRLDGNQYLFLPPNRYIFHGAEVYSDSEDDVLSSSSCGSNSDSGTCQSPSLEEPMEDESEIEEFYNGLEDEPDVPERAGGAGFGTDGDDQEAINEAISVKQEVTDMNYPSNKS

[4] = molecular target: Sir2Tm (Thermotoga maritima, UniProt Q9WYW0); assay: HPLC deacetylation assay, Sir2Tm; assay type: biochemical, bacterial; details: pH 8.0, 37°C
Sequence of Sir2Tm (Q9WYW0 whole entry): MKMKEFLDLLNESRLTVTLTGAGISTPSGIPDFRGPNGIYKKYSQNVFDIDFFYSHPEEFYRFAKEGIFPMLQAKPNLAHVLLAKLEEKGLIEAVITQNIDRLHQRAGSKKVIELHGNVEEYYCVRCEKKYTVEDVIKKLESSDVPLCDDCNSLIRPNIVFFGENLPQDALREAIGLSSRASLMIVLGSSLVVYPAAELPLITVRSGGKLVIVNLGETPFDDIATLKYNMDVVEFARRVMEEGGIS
Method in brief: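 Enzyme addition at 37°C started the reaction; Sir2Tm was refolded from inclusion bodies, ~90% pure. Aliquots at 0, 5, 10, 20 min were acid-quenched, urea-treated, ultrafiltered and resolved by C18 reverse-phase HPLC; integrated peak areas gave rate constants.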

6-biotin-17-NAD
use as NAD alternate substrate by sirtuins [1]: can be turned over by sirtuins as an NAD alternate substrate

NNCCc1ccccc1 [phenethylhydrazine]
monoamine oxidase inhibition [2]: well-established inhibitor of monoamine oxidases

K382KAc: corresponding natural acetylated substrate, p53 (372–389) peptide containing acetyl-lysine at 382 (KKGQSTSRHKK(Ac)LMFKTEG; UniProt P04637 372-389, looked up, fragment)
deacetylation rate (apparent kcat) [3]: 12.3 ± 0.7 min⁻¹
deacetylation rate (apparent kcat) ([4]; 0.3–0.15 μM Sir2Tm, 500 μM NAD, peptide 0–500 μM, 0–20 min, HPLC, at least duplicate): 10.8 ± 1.5 min⁻¹
Km ([4]; steady-state kinetics, Sir2Tm, 0.5 mM NAD, p53 (372–389) peptides): 71.8 ± 24.5 µM
